Experimental findings from paper PMC9593962 (Journal of chemical information and modeling, 2021) are described below.

One series has as its target hERG (Homo sapiens, UniProt Q12809). The experiment in a line: Patch-clamp electrophysiology of hERG blockade in HEK 293 cells. The class given is cell-based. To be noted: for IC50: read-out: IC50 at hERG, patch-clamp, whole cell tail currents. The procedure, abridged:
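Whole-cell patch clamp of hERG (described as mutants) expressed in HEK 293 cells. Pipette: 10 mM KCl, 110 mM K-aspartate, 5 mM MgCl2, 5 mM Na2ATP, 10 mM EGTA, 5 mM HEPES, 1 mM CaCl2, pH 7.2. Holding at −80 mV, 1-s step to +50 mV, tail current read at −100 mV. Test compound freshly dissolved in Tyrode, used within two hours.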
(The patch-clamp technique gives a direct electrical read-out from membranes.)

In another series the target is rDAT (Rattus norvegicus, UniProt P23977). The series is described as follows: Radioligand binding assay of rDAT with [3H]WIN35,428 in rat striatal membranes.
Sequence of rDAT (P23977 whole entry): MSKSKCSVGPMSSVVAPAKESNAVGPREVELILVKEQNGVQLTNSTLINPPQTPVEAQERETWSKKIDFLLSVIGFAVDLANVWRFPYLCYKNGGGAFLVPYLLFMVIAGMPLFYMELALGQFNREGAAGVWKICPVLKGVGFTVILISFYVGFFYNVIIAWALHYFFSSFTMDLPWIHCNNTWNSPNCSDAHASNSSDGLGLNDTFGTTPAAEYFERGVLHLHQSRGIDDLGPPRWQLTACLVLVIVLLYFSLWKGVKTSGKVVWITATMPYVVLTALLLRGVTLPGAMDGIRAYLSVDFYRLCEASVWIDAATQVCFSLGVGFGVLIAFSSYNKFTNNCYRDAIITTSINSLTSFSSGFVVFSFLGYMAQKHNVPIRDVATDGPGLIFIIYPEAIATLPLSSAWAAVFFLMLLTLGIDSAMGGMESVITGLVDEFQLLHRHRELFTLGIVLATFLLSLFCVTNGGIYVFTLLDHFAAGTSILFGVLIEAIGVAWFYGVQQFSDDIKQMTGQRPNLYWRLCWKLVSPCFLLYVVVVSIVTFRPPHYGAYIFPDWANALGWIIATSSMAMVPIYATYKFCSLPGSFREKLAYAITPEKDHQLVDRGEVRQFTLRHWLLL

Sequence of hERG (Q12809 whole entry): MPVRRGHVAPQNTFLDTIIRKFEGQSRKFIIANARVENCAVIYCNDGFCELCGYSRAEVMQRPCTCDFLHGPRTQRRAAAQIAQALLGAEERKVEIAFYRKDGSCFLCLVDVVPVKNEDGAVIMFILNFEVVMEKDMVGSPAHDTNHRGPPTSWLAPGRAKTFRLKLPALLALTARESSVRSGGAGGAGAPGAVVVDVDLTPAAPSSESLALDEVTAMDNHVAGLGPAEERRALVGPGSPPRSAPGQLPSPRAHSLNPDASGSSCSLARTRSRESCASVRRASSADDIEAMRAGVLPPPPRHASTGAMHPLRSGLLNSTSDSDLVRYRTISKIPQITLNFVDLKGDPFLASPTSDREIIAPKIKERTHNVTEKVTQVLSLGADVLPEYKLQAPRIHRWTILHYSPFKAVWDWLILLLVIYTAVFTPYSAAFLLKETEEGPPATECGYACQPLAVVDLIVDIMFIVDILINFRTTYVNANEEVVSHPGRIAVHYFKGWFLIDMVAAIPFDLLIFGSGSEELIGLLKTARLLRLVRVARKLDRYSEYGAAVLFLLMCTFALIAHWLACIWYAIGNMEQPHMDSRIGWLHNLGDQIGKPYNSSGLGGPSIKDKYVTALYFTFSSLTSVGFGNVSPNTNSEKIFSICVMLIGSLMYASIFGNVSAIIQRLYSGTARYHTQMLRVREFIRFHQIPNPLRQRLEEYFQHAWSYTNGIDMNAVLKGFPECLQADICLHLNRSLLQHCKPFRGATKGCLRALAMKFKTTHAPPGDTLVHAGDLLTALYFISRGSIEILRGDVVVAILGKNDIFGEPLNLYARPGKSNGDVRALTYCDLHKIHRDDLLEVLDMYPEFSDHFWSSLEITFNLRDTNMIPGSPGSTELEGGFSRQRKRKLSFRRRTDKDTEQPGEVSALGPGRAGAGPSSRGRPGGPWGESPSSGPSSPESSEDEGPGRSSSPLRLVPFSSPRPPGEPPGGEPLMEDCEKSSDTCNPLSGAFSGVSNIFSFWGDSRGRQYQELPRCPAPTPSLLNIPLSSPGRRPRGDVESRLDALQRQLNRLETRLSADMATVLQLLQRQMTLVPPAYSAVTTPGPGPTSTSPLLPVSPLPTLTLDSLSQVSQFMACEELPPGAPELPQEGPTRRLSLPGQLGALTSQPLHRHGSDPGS

For the molecule `Fc1ccc(C(SCCNCCCc2ccccc2)c2ccc(F)cc2)cc1` [JJC8-016], the IC50 on hERG was 60 nM.
With `[O-][S+](CCN1CCN(CC(O)Cc2ccccc2)CC1)C(c1ccc(F)cc1)c1ccc(F)cc1` (centres unmarked) [JJC8-088], on rDAT (ratio of Ki values, JJC8-088 versus JJC8-016), the “fold higher affinity than JJC8-016 at DAT” value is on record as ~ 90 fold. On rDAT (read-out: Ki at DAT, [3H]WIN35,428 as the radioligand), the Ki was determined as 2.6 nM. Besides, on hERG (ratio of IC50 values, JJC8-088 versus JJC8-016), the “fold lower affinity than JJC8-016 at hERG” value is recorded as ~ 2 fold. Also, the IC50 at hERG is 130 nM.

A word on the IC50: it is the concentration that inhibits the measured activity by half. Usually Ki stands for a dissociation constant, usually derived from enzyme kinetics or from competition with a known ligand.
